Experimental data reported in ChEMBL document CHEMBL2429859, “Inhibiting aberrant signal transducer and activator of transcription protein activation with tetrapodal, small molecule Src homology 2 domain binders: promising agents against multiple myeloma” (J Med Chem, 2013).
The source made the active and inactive calls. No cut-off for these calls is given here.

Columns and labels:
[1] = target: T1, Signal transducer and activator of transcription 5A (Homo sapiens) (UniProt P42229); assay: Inhibition of GM-CSF-induced Stat5 phosphorylation in serum-starved human U937 cells at 10 to 20 uM incubated for 4 hrs prior to GM-CSF induction measured after 15 mins by phopsho-flow cytometric analysis; assay type: cell-based; settings: U-937
T1 sequence (whole entry): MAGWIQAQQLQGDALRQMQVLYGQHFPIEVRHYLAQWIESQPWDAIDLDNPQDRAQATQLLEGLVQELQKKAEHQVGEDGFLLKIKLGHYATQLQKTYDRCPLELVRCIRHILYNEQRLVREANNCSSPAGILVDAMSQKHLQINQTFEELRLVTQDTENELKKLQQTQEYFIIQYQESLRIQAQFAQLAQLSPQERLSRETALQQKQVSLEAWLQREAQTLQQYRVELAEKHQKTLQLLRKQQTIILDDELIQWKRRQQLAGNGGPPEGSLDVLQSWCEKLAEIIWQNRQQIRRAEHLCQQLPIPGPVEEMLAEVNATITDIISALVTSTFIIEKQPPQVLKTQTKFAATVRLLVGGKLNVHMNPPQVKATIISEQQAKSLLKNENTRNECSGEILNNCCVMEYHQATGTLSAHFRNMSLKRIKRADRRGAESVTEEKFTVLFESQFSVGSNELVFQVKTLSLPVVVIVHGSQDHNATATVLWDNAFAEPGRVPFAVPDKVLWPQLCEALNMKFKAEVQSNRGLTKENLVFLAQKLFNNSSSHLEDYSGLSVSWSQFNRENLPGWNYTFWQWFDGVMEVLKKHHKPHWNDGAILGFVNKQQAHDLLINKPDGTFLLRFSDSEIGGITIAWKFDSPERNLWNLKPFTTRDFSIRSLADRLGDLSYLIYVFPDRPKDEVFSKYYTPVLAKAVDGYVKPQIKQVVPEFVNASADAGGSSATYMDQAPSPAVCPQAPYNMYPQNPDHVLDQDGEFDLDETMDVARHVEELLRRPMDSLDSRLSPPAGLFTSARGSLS
In short: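 Serum-starved U937 cells were pretreated with compound for 4 h, then stimulated 15 min with IL-6 (Stat3), GM-CSF (Stat5) or IFN (Stat1). Phosphorylation of each STAT was quantified by phospho-flow cytometry.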

[2] = Cytotoxicity against CD138-negative BMNC isolated from multiple myeloma patient assessed as cell viability at > 20 uM; settings: human
In short: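 Bone marrow mononuclear cells were isolated by Ficoll-Paque separation from 6 myeloma patient aspirates, cultured, and treated with compound. Cells were stained for CD138 and Annexin V, and the decrease in CD138+ (myeloma) and CD138- (non-myeloma) populations was reported.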

[3] = target: T2, Signal transducer and activator of transcription 3 (Homo sapiens, UniProt P40763); assay: Inhibition of Stat3-mediated luciferase expression in human XG6 cells at 15 to 30 uM after 6 hrs relative to control; assay type: cell-based
T2 sequence (P40763 whole entry): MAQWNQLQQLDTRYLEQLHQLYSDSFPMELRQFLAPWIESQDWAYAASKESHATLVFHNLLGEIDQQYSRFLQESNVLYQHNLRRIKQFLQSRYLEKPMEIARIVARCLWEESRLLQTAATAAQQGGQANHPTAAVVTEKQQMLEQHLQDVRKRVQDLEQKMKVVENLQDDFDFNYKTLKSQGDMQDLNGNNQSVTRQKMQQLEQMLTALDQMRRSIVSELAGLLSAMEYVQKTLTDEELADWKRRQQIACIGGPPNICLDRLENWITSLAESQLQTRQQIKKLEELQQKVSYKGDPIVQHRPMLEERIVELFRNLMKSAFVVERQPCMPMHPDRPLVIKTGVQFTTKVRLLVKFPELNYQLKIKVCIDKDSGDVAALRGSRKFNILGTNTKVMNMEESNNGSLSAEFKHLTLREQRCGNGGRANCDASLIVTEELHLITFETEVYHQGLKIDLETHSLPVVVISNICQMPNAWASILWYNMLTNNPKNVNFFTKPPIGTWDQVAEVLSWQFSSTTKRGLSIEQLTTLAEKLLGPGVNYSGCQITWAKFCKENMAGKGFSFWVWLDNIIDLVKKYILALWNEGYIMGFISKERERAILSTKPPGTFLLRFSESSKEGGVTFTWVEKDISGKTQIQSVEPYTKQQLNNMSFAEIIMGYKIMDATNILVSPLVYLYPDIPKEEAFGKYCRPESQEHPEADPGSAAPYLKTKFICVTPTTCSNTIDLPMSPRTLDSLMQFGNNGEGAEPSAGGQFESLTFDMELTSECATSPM
In short: (§1)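 Myeloma cells stably carried a Stat3-driven firefly luciferase reporter (puromycin-selected) and a CMV-driven Renilla luciferase internal control (hygromycin-selected), each selected for 2 weeks. After drug treatment, dual luciferase activity was read as relative luciferase units, firefly/Renilla.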

XG6 = assay: Induction of apoptosis in human XG6 cells at 10 to 20 uM by annexin V/propidium iodide staining-based flow cytometric analysis; assay type: functional, cell-based
In short: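 Apoptosis was measured by flow cytometry of Annexin V and propidium iodide staining. Viable, early apoptotic and late apoptotic cells were scored by quadrant, with time points at 24 and 48 h.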

[4] = target: T2, Signal transducer and activator of transcription 3; assay: Inhibition of Stat3 in human JJN-3 cells assessed as downregulation of c-Myc protein expression after 6 hrs by Western blot analysis; assay type: cell-based
In short: (§2)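 Treated cells were washed in cold PBS and lysed 30 min on ice in Tris-HCl pH 7.4/NaCl/EDTA/1% NP-40 with PMSF, vanadate and protease inhibitors. Lysates were Bradford-normalized, and 10-30 µg protein was run on 7-10% SDS-PAGE and transferred to PVDF. Blots were blocked in 5% BSA/TBST, probed overnight at 4 °C, then with HRP secondary, and detected by ECL.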

[5] = target: T2, Signal transducer and activator of transcription 3; assay: Inhibition of Stat3-mediated luciferase expression in human XG6 cells at 7.5 to 15 uM after 6 hrs relative to control; assay type: cell-based; in short: as §1
RPMI-8226 = assay: Cytotoxicity against human RPMI8226 cells assessed as cell viability at 7.5 uM after 72 hrs by MTT assay; assay type: functional, cell-based
In short: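 Myeloma lines were seeded at 1-3 x 10^4 cells per well onto compound or vehicle, in triplicate, and cultured 72 h at 37 °C in 5% CO2. Viability was measured colorimetrically by MTT assay relative to DMSO control. EC50 was fitted to a standard dose-response curve where applicable.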

JJN-3 = assay: Inhibition of total Stat3 level in human JJN-3 cells at 5 to 10 uM after 6 hrs by Western blot analysis; assay type: functional, cell-based; in short: as §2
[6] = target: T2, Signal transducer and activator of transcription 3; assay: Inhibition of Stat3-mediated luciferase expression in human 8226 cells at 7.5 to 15 uM after 6 hrs relative to control; assay type: cell-based; in short: as §1

Structure (SMILES) | inhibition [1] | Activity [2] | inhibition [3] [%] | Activity (XG6) | inhibition [4] | inhibition [5] [%] | Activity (RPMI-8226) | inhibition (JJN-3) | inhibition [6] [%]
Cc1ccc(S(=O)(=O)N(CC(=O)N(Cc2ccc(C3CCCCC3)cc2)c2ccc(C(=O)O)c(O)c2)Cc2ccccc2C(F)(F)F)cc1 | Active | Non-toxic | 50 | Active | Dose-dependent effect | – | – | – | –
O=C(O)c1ccc(N(Cc2ccc(C3CCCCC3)cc2)C(=O)CN(Cc2ccccc2C(F)(F)F)S(=O)(=O)c2c(F)c(F)c(F)c(F)c2F)cc1O | Active | – | – | – | Dose-dependent effect | 50 | Active | inactive | 50
